TRPC4 potent = TRPC4 (mouse) allosteric potentiation; actives 0.42% (n = 310,000); B-score at 10 µM; AID 2227; Q9QUQ5; HEK293 TRPC4beta/mu-opioid, DAMGO EC20, Fluo-4 Ca2+ flux; hits give high values;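 active = B-score of calcium response area above 5 SD of library B-scores, with initial fluorescence ratio within 5 SD of library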;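 note: B-score of integrated fluorescence ratio over time as area under calcium response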
TRPC6 inh = inhibitors of mouse TRPC6 channel | B-score at 10 µM | actives 1.1% (n = 310,000) | HEK293-TRPC6, membrane potential dye, ACh-evoked depolarization; hits give low values | Q61143;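 active = B-score under library mean minus 3 SD, initial fluorescence not abnormally high, positive integrated signal ratio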;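 note: B-score derived from integrated fluorescence ratio over the kinetic read; more negative B-score means stronger inhibition of depolarization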
Target sequence (Q61143 whole entry, looked up): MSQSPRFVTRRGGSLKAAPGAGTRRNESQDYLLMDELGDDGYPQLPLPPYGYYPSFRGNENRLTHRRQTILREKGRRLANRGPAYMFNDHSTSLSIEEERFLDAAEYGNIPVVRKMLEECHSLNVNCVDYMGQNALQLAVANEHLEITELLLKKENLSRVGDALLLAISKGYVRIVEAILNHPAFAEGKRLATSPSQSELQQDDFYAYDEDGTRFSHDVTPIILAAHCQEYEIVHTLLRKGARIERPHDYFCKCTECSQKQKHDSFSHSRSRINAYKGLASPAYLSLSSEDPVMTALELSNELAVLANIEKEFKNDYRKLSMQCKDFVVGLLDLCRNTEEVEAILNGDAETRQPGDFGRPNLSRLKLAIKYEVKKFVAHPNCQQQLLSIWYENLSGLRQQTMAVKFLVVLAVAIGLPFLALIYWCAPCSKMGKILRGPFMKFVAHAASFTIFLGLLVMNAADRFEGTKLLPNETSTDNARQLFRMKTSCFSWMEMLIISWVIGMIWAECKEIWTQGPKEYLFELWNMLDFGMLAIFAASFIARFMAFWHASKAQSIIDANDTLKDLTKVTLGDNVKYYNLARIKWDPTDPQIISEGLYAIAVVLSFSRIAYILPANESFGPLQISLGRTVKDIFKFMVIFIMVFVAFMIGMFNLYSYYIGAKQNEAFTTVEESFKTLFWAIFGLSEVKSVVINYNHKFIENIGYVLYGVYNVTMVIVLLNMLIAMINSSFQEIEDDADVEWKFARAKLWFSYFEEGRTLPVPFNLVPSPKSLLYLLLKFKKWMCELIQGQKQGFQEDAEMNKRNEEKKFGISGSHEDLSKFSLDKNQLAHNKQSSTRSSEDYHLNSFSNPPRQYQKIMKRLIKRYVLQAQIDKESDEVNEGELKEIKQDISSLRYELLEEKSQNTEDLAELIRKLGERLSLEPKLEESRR
TRPC4 agonist = activators of mouse TRPC4 channel | AID 2237 | actives 0.49% (n = 310,000) | HEK293 TRPC4beta/mu-opioid, Fluo4 calcium fluorescence; hits give high values | Q9QUQ5 | B-score at 10 µM;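 active = B-score above 5 SD of library B-scores, and initial fluorescence ratio not above library mean plus 5 SD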;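 note: positive B-score marks a calcium rise read as TRPC4 activation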
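Test system: HEK293 cells stably co-expressing mouse TRPC4beta and mu-opioid receptor | Schedule: Fluo4 dye loading 45 min at room temperature, 110 s recording | Measured by: Kinetic Fluo4 calcium fluorescence, 5 s baseline at 1 Hz | Evaluation: B score of integrated ratio | Controls: Buffer (low) and maximal DAMGO (high)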
Kir21 inh = inhibitors of mouse Kir2.1 inward-rectifier potassium channel. AID 1672. P35561. actives 0.85% (n = 310,000). B-score at 10 µM. HEK293-Kir2.1, FluxOR thallium flux fluorescence; hits give low values;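 active = fluorescence ratio B-score at or below minus 3 SD of library scores, with starting-brightness B-score within 2 SD, cut at about -4.2 in these data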;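 note: channel flux triggered by added potassium and thallium sulfate stimulus; B-score of peak minus minimum fluorescence over baseline after thallium stimulus; more negative B-score means stronger Kir2.1 block with less thallium influx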
TRPC4 block = inhibitors of mouse TRPC4 channel. Q9QUQ5. HEK293 TRPC4beta/mu-opioid, DAMGO-evoked Fluo4 calcium flux; hits give low values. B-score at 10 µM. actives 0.39% (n = 300,000). AID 2247;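 active = B-score over 3 SD under the library average, no early fluorescence shift, positive overall ratio signal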
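test system = HEK293 cells with stable TRPC4beta plus mu-opioid receptor expression | detection = Fluo4 Ca2+ flux fluorescence | read-out = integrated fluorescence ratio relative to baseline, converted to per-well B score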
TRPC6 act = activators of mouse TRPC6 channel; Q61143; HEK293-TRPC6 membrane potential dye fluorescence; hits give high values; B-score at 10 µM; actives 0.13% (n = 310,000); AID 2550;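 active = B-score of the integrated fluorescence ratio above library mean plus 3 SD, and starting fluorescence ratio within library mean plus 5 SD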;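 note: higher score means more depolarization so channel activation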
TRPC4 sel inh 2 = second check of whether TRPC6 inhibitors also affect mouse TRPC4. HEK293 TRPC4/MOR, membrane potential dye fluorescence; channel activated by saturating DAMGO dose. shares compounds with TRPC6 inh. inhibition, % at 10 µM. actives 42% (n = 920). AID 2776;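 active = compounds whose fluorescence signal differed from control wells by over 3 SD, either direction, in both duplicate plates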
TRPC4 spec = tests whether TRPC6 inhibitors also affect mouse TRPC4; shares compounds with TRPC6 inh; HEK293 TRPC4/mu-opioid, membrane potential fluorescence; activity change, negative = inhibition, % at 10 µM; actives 61% (n = 920); AID 2777;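 active = rise or fall in signal beyond 3 SD of buffer-only wells in both replicate plates, either sign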;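 note: integrated kinetic ratio of fluorescence range over baseline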
HEK293 MPD ctr 2-1 = parental HEK293 nonspecific activity of TRPC6 inhibitors, second screen | shares compounds with TRPC6 inh | parental HEK293 membrane potential dye fluorescence; maximal acetylcholine challenge after compound addition | signal change vs control, % at 10 µM | actives 31% (n = 920);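 active = membrane potential signal moving either way by over 3 SD of the maximum-effect control, in both duplicate plates, meaning non-specific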
HEK293 MPD ctr-1 = checks TRPC6 inhibitor effects in parental HEK293 cells | membrane potential signal change, % at 10 µM | shares compounds with TRPC6 inh | actives 60% (n = 920) | AID 2780 | parental HEK293 membrane potential dye fluorescence;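 active = membrane potential signal shifting up or down by more than 3 SD of buffer-only wells, on both duplicate plates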
HEK293 MPD ctr-2 = parental HEK293 nonspecific activity of TRPC6 modulators; shares compounds with TRPC6 inh; membrane potential dye fluorescence; membrane potential signal change, % at 10 µM; actives 51% (n = 2,400); AID 488924;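 active = membrane potential signal moves up or down beyond 5 SD from buffer-only wells, on both duplicate plates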
HEK293 MPD ctr 2-2 = second check of TRPC6 modulator effects in parental HEK293 cells. AID 488926. shares compounds with TRPC6 inh. actives 14% (n = 2,400). inhibition, % at 10 µM. membrane potential dye fluorescence; after compound, maximal acetylcholine stimulation;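 active = membrane potential signal drops by more than 5 SD from the mean control signal, in both duplicate plates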;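 note: plate controls were acetylcholine ECmax control wells for no effect and buffer only wells for full effect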
TRPC4 ctr mod = selectivity of TRPC6 modulators against mouse TRPC4; shares compounds with TRPC6 inh; HEK293 TRPC4/mu-opioid, membrane potential fluorescence; percent change from control (negative = decrease, positive = increase), % at 10 µM; actives 69% (n = 2,400); AID 488927;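 active = membrane potential signal moved up or down beyond 5 SD of buffer control wells, in both duplicate plates, actives on both sides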;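 note: plate controls were assay buffer wells for no effect and DAMGO maximal-effect wells for full effect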
TRPC4 ctr inh 2 = mouse TRPC4 off-target activity of TRPC6 modulators, second screen. actives 55% (n = 2,400). inhibition, % at 10 µM. shares compounds with TRPC6 inh. HEK293 TRPC4/mu-opioid, membrane potential dye fluorescence; stimulated with maximal-effect DAMGO;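 active = drop in membrane potential signal beyond 5 SD of the control wells in both duplicate plates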;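 note: TRPC4 counter screen for TRPC6 hits run under conditions tuned for TRPC6 not TRPC4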
TRPC6 inh conf = mouse TRPC6 inhibitor confirmation. shares compounds with TRPC6 inh. HEK293-TRPC6, membrane potential dye, ACh-evoked depolarization. inhibition, % at 10 µM. actives 43% (n = 3,300). AID 488960;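 active = fluorescence ratio falls more than 5 SD below the full-stimulation control mean, in both duplicate runs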;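 note: integrated fluorescence ratio of peak minus minimum over baseline after agonist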
TRPC6 act confirm = mouse TRPC6 activator confirmation. shares compounds with TRPC6 inh. HEK293-TRPC6 membrane potential dye fluorescence, FDSS. activation, % at 10 µM. actives 11% (n = 2,800);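 active = ratio signal rise beyond 5 SD above unstimulated control wells' mean, seen in both duplicate runs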;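 note: plate controls were buffer EC0 wells for no effect and acetylcholine ECmax response for full effect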
* hit, by the source's call; i = inactive; . = no result shown; + = active, no number; ! = not confirmed by another sample. Most compounds without a hit are left out; they make up all but 2.9% or so of the library.

SMILES	TRPC4 potent	TRPC6 inh	TRPC4 agonist	Kir21 inh	TRPC4 block	TRPC6 act	HEK293 MPD ctr-2	HEK293 MPD ctr 2-2	TRPC4 ctr mod	TRPC4 ctr inh 2	TRPC6 inh conf	TRPC6 act confirm	others
Cc1ccccc1-n1nnnc1SCC(=O)NCC1CCCO1 (stereo unspecified)	i	i	i	0.6	i	i	.	.	.	.	.	.
Cc1cc(N2CCN(C)CC2)nc2ccc(NC(=S)NCCCN3CCc4ccccc4C3)cc12	i	i	i	-3	i	i	.	.	.	.	.	.
CN(CCN1CCOCC1)Cc1nc(-c2ccccc2)no1	i	i	i	3.5	i	i	.	.	.	.	.	.
Cc1ccsc1C(=O)NCCc1nnc2ccccn12	i	i	i	-0.04	i	i	.	.	.	.	.	.
Cc1ccccc1Nc1c(-c2ccncc2)nc2ccc(Cl)cn12	i	-5.8*	i	2.9	i	i	i	i	-16%*	70%*	i	i
CC1(C(=O)O)CCC(C(=O)N2CCCCC2)C1(C)C (stereo unspecified)	i	i	i	-1	i	i	.	.	.	.	.	.
COc1ccc(S(=O)(=O)N2CCCCCC2)cc1Br	i	-6.4*	i	-0.9	i	i	i	i	9.0%*	i	46%*	i
CCc1cc(=O)oc2cc(C)cc(OCC(=O)NC3CCN(Cc4ccccc4)CC3)c12	i	-5.5*	i	-1.4	i	i	-100%*	i	-26%*	68%*	40%*	i
CC(C)(C)c1ccc(C(=O)NCCCN2CCN(CCCNC(=O)c3ccc(C(C)(C)C)cc3)CC2)cc1	i	i	i	-2.5	i	i	.	.	.	.	.	.
CN(CC(=O)Nc1cccc(F)c1)C(=O)c1ccc(NC2CC2)c([N+](=O)[O-])c1	i	i	i	0.17	i	i	.	.	.	.	.	.
O=C(CSc1c2c(nc3ccc(Cl)cc13)CCCC2)NCCCN1CCOCC1	i	-11*	i	0.1	i	i	.	.	.	.	i	i	TRPC4 sel inh 2=i;TRPC4 spec=i;HEK293 MPD ctr 2-1=34%*;HEK293 MPD ctr-1=i
COc1ccc(CN2CCN(C(=O)Cn3ncn4cccc4c3=O)CC2)c(OC)c1OC	i	i	i	0.02	i	i	.	.	.	.	.	.
CCOC(=O)C1CCN(C(=O)c2ccccc2Oc2ccccc2)CC1	i	i	i	-0.76	i	i	.	.	.	.	.	.
CCCCN1C(=O)/C(=C/C=C2\SCCN2C)SC1=S	i	i	i	-1.2	i	i	.	.	.	.	.	.
Cc1ccc(N2C(=O)CSC2c2cccnc2)cc1F (stereo unspecified)	i	-6.7*	i	-0.98	i	i	.	.	.	.	i	i	TRPC4 sel inh 2=i;TRPC4 spec=i;HEK293 MPD ctr 2-1=i;HEK293 MPD ctr-1=i
O=C(C#Cc1ccccc1)c1ccco1	i	i	i	-2.9	i	i	.	.	.	.	.	.
COc1cc(/C=C/C(=O)CC(=O)/C=C/c2ccc(O)c(OC)c2)ccc1O	i	i	84*	-1.2	i	75*	+	i	380%*	i	i	524%*
Cc1ccc(C)n1-c1ccc(C(=O)NC2CCN(Cc3ccccc3)CC2)cc1	i	-5.1*	i	-3.3	i	i	i	i	i	36%*	i	i
COCCNC(=O)/C(C#N)=C/c1c(N2CCN(C)CC2)nc2c(C)cccn2c1=O	i	i	i	0	i	i	.	.	.	.	.	.
COc1ccccc1OCC(=O)OCC(=O)Nc1sccc1C(N)=O	i	-5.4*	i	-0.5	i	i	i	i	i	i	i	i
COc1ccc(-c2csc(N(CCCN(C)C)C(=O)c3ccccc3F)n2)cc1	i	-6.5*	i	-1.2	i	i	i	i	i	85%*	51%*	i
CN1CCc2c(sc3c2C(=O)NC(/C=C\c2ccccc2)N3)C1 (stereo unspecified)	i	-5.7*	i	0.59	i	i	i	i	-14%*	63%*	58%*	i
Cc1ccccc1C(=O)NC(=S)NC1CCSC1=O (stereo unspecified)	i	i	i	0.84	i	i	.	.	.	.	.	.
CCN(CC)Cc1cc(Nc2ccnc3cc(Cl)ccc23)ccc1O	i	-5.7*!	i	-2.5	i	i	-184%*	i	-34%*	52%*	i	i
O=[N+]([O-])c1ccccc1S(=O)(=O)N1CCCCC1	i	i	i	0.1	i	i	.	.	.	.	.	.
NC1C2CN(c3nc4c(cc3F)c(=O)c(C(=O)O)cn4-c3ccc(F)cc3F)CC12 (stereo unspecified)	i	-5.6*	i	-0.67	i	i	-274%*	i	-46%*	i	i	i
NCCCC(=O)N1c2ccccc2Sc2ccc(Cl)cc21	i	-5.3*	i	-1.8	i	i	i	i	i	54%*	64%*	i
NCCc1ccc(O)c(O)c1	i	-5.3*	i	-0.17	i	i	i	i	i	i	i	i
